ChEMBL document CHEMBL1155589, “Use of COMPARE analysis to discover new natural product drugs: isolation of camptothecin and 9-methoxycamptothecin from a new source” (J Nat Prod, 2000)
In brackets after ≈: the same amount, converted by molar mass.

Experiments:
Type in all cases: functional, organism-based
[1] = system: Saccharomyces cerevisiae; experiment: Growth inhibition of RAD52/topoisomerase 1 deficient Saccharomyces cerevisiae RS321N harbouring plasmid containing human topoisomerase 1 in galactose medium after 48 hrs
Summary of the method: (§1)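 Strains: RS321N (rad52 top1) carrying a single-copy plasmid with human TOP1 under the GAL1 promoter; RS321NYCp50 (vector control, tested in galactose); RS322N (rad52). Cells diluted to OD600 0.01 in synthetic minimal medium with glucose or galactose. Compounds added in DMSO (final <1%). Incubated 48 h at 30 °C in a humidified chamber. Read as background-subtracted OD595. Growth decrease relative to drug-free wells, from concentration-response, gave IC50.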

[2] = system: Saccharomyces cerevisiae; experiment: Growth inhibition of Saccharomyces cerevisiae RS321N containing YCp50 vector plasmid after 48 hrs; summary of the method: as §1
[3] = system: Saccharomyces cerevisiae; experiment: Growth inhibition of RAD52/topoisomerase 1 deficient Saccharomyces cerevisiae RS321N harbouring plasmid containing human topoisomerase 1 in glucose medium after 48 hrs; summary of the method: as §1
[4] = system: Saccharomyces cerevisiae; experiment: Growth inhibition of RAD52 deficient Saccharomyces cerevisiae RS322 carrying pRAD52 in galactose medium after 48 hrs
[5] = system: Saccharomyces cerevisiae; experiment: Growth inhibition of RAD52 deficient Saccharomyces cerevisiae RS322 carrying pRAD52 in glucose medium after 48 hrs
[6] = system: Saccharomyces cerevisiae; experiment: Growth inhibition of Saccharomyces cerevisiae expressing wild type erg6 in glucose medium after 48 hrs
[7] = system: Saccharomyces cerevisiae; experiment: Growth inhibition of RAD52/topoisomerase-1 deficient Saccharomyces cerevisiae RS321 in glucose medium after 48 hrs; summary of the method: as §1
[8] = system: Saccharomyces cerevisiae; experiment: Growth inhibition of RAD52 deficient Saccharomyces cerevisiae RS322 in glucose medium after 48 hrs; summary of the method: as §1

CC[C@@]1(O)C(=O)OCc2c1cc1n(c2=O)Cc2cc3ccccc3nc2-1 [CAMPTOTHECIN]
IC50 [1]: 0.014 µg/mL (≈ 0.0402 µM)
IC50 [2]: 0.16 µg/mL (≈ 0.459 µM)
IC50 [3]: > 100 µg/mL
IC50 [4]: 0.18 µg/mL (≈ 0.517 µM)
IC50 [5]: > 100 µg/mL
IC50 [6]: > 100 µg/mL
IC50 [7]: > 100 µg/mL
IC50 [8]: 0.06 µg/mL (≈ 0.172 µM)

CC[C@@]1(O)C(=O)OCc2c1cc1n(c2=O)Cc2cc3c(CN(C)C)c(O)ccc3nc2-1 [TOPOTECAN]
IC50 [1]: 9.9 µg/mL (≈ 23.5 µM)
IC50 [3]: > 100 µg/mL
